Only some compounds are listed: those with a hit (about 6.4% of all), similar ones and a draw of the others.
HUVEC inhibit: inhibitors of human endothelial cell proliferation | HUVEC proliferation, CellTiter-Glo luminescence, 72 h; hits give low values | viability, % at 10 µM (by protocol) | 1.1% of 86,000 active | AID 648;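 active = viability at or below 30%; inactive = viability above 30%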;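 also: 100% = median luminescence of DMSO-only cell control wells on each plate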
Ecoli WT expand: growth inhibitors of E. coli BW25113 wild type | OD600 absorbance | growth inhibition, % at 100 µM | 0.15% of 98,000 active | AID 710;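 active = growth inhibition above about 50% at one test dose, limit read from the data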;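 also: growth measured after 20 h incubation at 37 °C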
H69AR growth 86K: blocks growth of human H69AR lung tumor cells. H69AR lung tumor viability, ATP luminescence, 72 h; hits give low values. viability, % at 10 µM. AID 598. 6% of 85,000 active;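 active = viability at or below 40%; inactive = viability above 40%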;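 also: multidrug resistant small cell line overexpressing MRP-1 efflux transporter; 100% = mean luminescence of untreated control wells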
Fibroblast inh: blocks proliferation of human lung fibroblasts. 1.1% of 85,000 active. LL 47 human lung fibroblast viability, ATP luminescence; hits give low values. viability, % at 10 µM;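 active = viability at or below 50% in the single dose screen; inactive = viability above 50%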;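 also: compound exposure lasted 72 h before the ATP readout; 100% = median luminescence of untreated cell-only wells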
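Material: Human LL 47 lung fibroblast cells | Input: 1,150 cells/well | Buffer or medium: IMEM plus 15% FBS | Compound dosing: 0.1% DMSO in all compound wells | Times: Overnight cell rest, 72 h compound treatment at 37 °C | Signal: CellTiter-Glo luminescence measuring cellular ATP | Measure: % viability versus median cells-only luminescence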
Jurkat viability: cytotoxicity toward Jurkat cells; Jurkat E6.1 viability, ATP luminescence, 48 h; 1.2% of 56,000 active; inhibition, % at 4 µM;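 active = inhibition above the mean inhibition of all tested compounds plus 3 SD, cut at about 28% in these data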
Ecoli tolC: blocks growth of E. coli BW25113 tolC mutant; growth inhibition, % at 10 µM (by protocol); 2.2% of 65,000 active; OD615;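 active = growth inhibition at or above a cutoff equal to the mean over every tested compound plus 3 SD, cut at about 60% in these data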;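 also: growth measured after 20 h incubation at 37 °C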
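System: E. coli ΔtolC::kan strain BW25113; Buffer or medium: LB broth supplemented with 50 µg/mL kanamycin; Compound: 10 µM final, single dose; Incubation: bacterial growth with compound for 20 h at 37 °C; Signal: A615 absorbance measurement; Evaluation: growth inhibition in percent.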
Starred values were filed as active, the others as inactive; . = not tested or not shown.

SMILES | HUVEC inhibit | Ecoli WT expand | H69AR growth 86K | Fibroblast inh | Jurkat viability | Ecoli tolC
COC(=O)c1cc(S(=O)(=O)n2nc(C)c(Br)c2C)c(Cl)cc1Cl | 96.0 | -6.0 | 56.0 | 96.1 | . | .
COc1nc(N2CCCC2)nc(-n2cc(-c3ccccc3)nn2)n1 | 92.1 | . | 88.8 | 103.8 | 0.4 | -12.6
Cc1ccc(S(=O)(=O)N2CCN=C2c2ccccc2)cc1C | 86.6 | . | 99.3 | 93.9 | . | .
COc1ccc(-c2nnc3n2N=C(C)CS3)cc1 | 79.7 | -2.0 | 84.1 | 97.4 | . | .
CCCCC(=O)NC(Nc1nc(C2CC2)cs1)(C(=O)OCC)C(F)(F)F (configuration not stated) | 95.2 | 2.0 | 92.9 | 94.7 | -4.2 | 24.6
O=C1CCCC(O)=C1C(C#Cc1ccccc1)C1=C(O)CCCC1=O | 75.8 | 0.0 | 7.3* | 80.8 | 1.3 | -4.3
Cn1c(=O)c2c(nc(SCC(=O)NC3CCCCC3)n2C)n(C)c1=O | 93.8 | . | 88.6 | 85.2 | 0.3 | -0.3
Cc1cc(OCC(=O)Nc2ccncc2)ccc1Br | 87.9 | 21.0 | 106.2 | 97.6 | 5.1 | 8.7
COC(=O)[C@@H](NC(=O)Nc1cccc(OC)c1)C(C)C | 98.7 | 3.0 | 102.6 | 99.5 | . | .
CCn1c(NC(=O)c2cccc(Cn3cc(Cl)cn3)c2)nc2ccccc21 | 87.7 | -3.0 | 61.5 | 66.5 | 75.1* | 24.1
COc1cc2c(cc1OC)C(C)N(C(=O)c1cc3ccccc3o1)CC2 (configuration not stated) | 110.3 | -11.0 | 65.0 | 93.2 | 28.3* | 17.9
COc1ccc(CCc2nc(C)ccc2O)cc1 | . | 9.0 | . | . | . | .
Cn1c(=O)c2c(-c3ccccc3)n3c4ccccc4ncc3c2n(C)c1=O | 69.8 | . | 37.8* | 90.9 | 3.0 | 2.8
Clc1ccc(C2=Nn3c(nnc3-c3n[nH]c4c3CCC4)SC2)cc1Cl | . | 11.0 | . | . | 15.7 | 99.2*
Cc1cccc(NS(=O)(=O)c2cccc3nsnc23)c1 | 91.2 | 7.0 | 88.1 | 90.7 | . | .
CC([NH2+][O-])C(C)(C)NO (configuration not stated) | 104.7 | 4.0 | 83.2 | 97.0 | . | .
c1ccc(CC2CCN(c3nnnn3-c3ccccc3)CC2)cc1 | 117.4 | -35.0 | 97.0 | 97.1 | -2.2 | 75.7*
CC(=O)OC(C(=O)NC1CCCCC1)c1cccc(C)c1 (configuration not stated) | 97.8 | 2.0 | 82.5 | 100.6 | . | .
Cc1ccc(S(=O)(=O)NC2OC(=O)C(Cl)=C2Cl)cc1 (configuration not stated) | 80.9 | 34.0 | 7.0* | 97.2 | 0.7 | -4.2
Cc1cc(NC(=O)c2ccc3c(c2)C(=O)N(C)C3=O)no1 | 94.2 | -5.0 | 91.1 | 103.5 | . | .
COc1ccccc1/C=N/N(C(C)=O)c1nc(-c2ccc(F)cc2)cs1 | . | -16.0 | . | . | . | .
COc1cccc(NC(=O)C2CCCN(S(=O)(=O)c3cccc4cccnc34)C2)c1 (configuration not stated) | 88.2 | -3.0 | 82.0 | 103.7 | -1.4 | 23.6
O=C(c1ccccc1F)N1CCN(c2cccc(C(F)(F)F)c2)CC1 | 95.3 | 10.0 | 89.6 | 100.2 | 8.6 | 14.7
COc1ccccc1N1C(=O)C2ON(c3ccccc3)C(c3ccc(N(C)C)cc3)C2C1=O (configuration not stated) | 80.7 | . | 10.6* | 106.7 | . | 3.3
COC(=O)c1cn(NC(=O)c2cnccn2)c(=O)c2ccccc12 | 67.5 | 1.0 | 45.8 | 81.8 | . | 98.6*
SMILES | HUVEC inhibit | Ecoli WT expand | H69AR growth 86K | Fibroblast inh | Jurkat viability | Ecoli tolC
CC(=O)OCC1=C(C(=O)O)N2C(=O)[C@@H](NC(=O)Cc3cccs3)[C@H]2SC1 | . | . | . | . | . | 100.0*
COc1cccc(-c2nnc3n2N=C(c2cc(OC)ccc2OC)CS3)c1 | . | -8.0 | . | . | . | .
CCN(CC)S(=O)(=O)c1cccc(C(=O)NC(C(=O)Nc2nnc(C)s2)C(C)C)c1 (configuration not stated) | 93.9 | 4.0 | 96.9 | 90.3 | . | .
Cc1nc(NC(=O)c2ccccc2)sc1-c1csc(N)n1 | 54.9 | -3.0 | 29.9* | 83.6 | 25.6 | 0.3
Cc1cccc2cc(C#N)c(SCC(=O)N3CCC(C)CC3)nc12 | 81.6 | -9.0 | 82.3 | 92.1 | -0.3 | 17.0
Cn1ncc(N=Cc2ccccc2)c1C(=O)Nc1cccc(Cl)c1 | 61.0 | -7.0 | 37.6* | 77.6 | . | .
O=C(Nc1nccs1)c1cc2c(s1)-c1ccccc1OC2 | . | 6.0 | . | . | . | .
Cc1ccc2nc(-c3sc4nc(C)cc(C)c4c3N)[nH]c2c1 | 42.5 | . | 15.0* | 95.3 | . | .
CCCCOP(=O)(OCCCC)C1(NS(=O)(=O)c2ccccc2)C=CC(=O)c2ccccc21 (configuration not stated) | 34.2 | -7.0 | 12.0* | 86.2 | . | .
O=S(=O)(/N=C(\Sc1ccc(Cl)cc1)c1ccccc1)c1ccccc1 | 60.8 | 2.0 | 38.7* | 72.8 | . | .
CCn1cc(C(=O)O)c(=O)c2cc(Br)ccc21 | 88.5 | 19.0 | 98.8 | 99.7 | . | .
Cc1cc2c(cc1C)CSC(c1ccccc1O)SC2 | 34.4 | 0.0 | 57.6 | 71.2 | . | .
CCOc1ccc(CCNC(=O)CN2CCN(Cc3ccccc3C)C2=O)cc1OCC | 95.2 | 9.0 | 77.5 | 101.3 | 11.2 | 1.8
O=C(Nc1nc(-c2ccc(S(=O)(=O)N3CCCCCC3)cc2)cs1)c1cccs1 | 85.9 | -10.0 | 66.9 | 89.8 | 28.7* | 6.4
COc1cccc(C2C3=C(CCCC3=O)Nc3nc4ccccc4n32)c1OC (configuration not stated) | 84.8 | . | 77.8 | 101.0 | 0.0 | 24.9
CCOC(=O)c1c(NC(=O)COc2ncnc3sccc23)sc2c1CCC2 | 19.9* | -8.0 | 54.7 | 80.6 | 9.0 | -3.7
Cc1cccc(N2CCN(c3cccc(C)c3)C2c2cccnc2)c1 | 84.4 | 2.0 | 75.0 | 99.5 | 93.6* | 43.0
Cc1ccc(C)c(Oc2nnnn2-c2ccccc2)c1 | 83.2 | 8.0 | 87.2 | 95.3 | 16.3 | 14.5
CCN(CC)CC(=O)Nc1ccc(-c2nc3cc(NC(=O)CN(CC)CC)ccc3o2)cc1 | 105.5 | 5.0 | 61.3 | 43.6* | 7.1 | 22.9
COc1ccc(CC(=O)Nc2cccc(-c3nnc(-c4cccc(C)c4)o3)c2)cc1OC | 3.2* | 1.0 | 41.2 | 35.0* | 42.8* | 0.7
COc1ccc(C(C)(C)C)cc1NC(=O)Nc1ccc2c(c1)OCO2 | 59.6 | -4.0 | 21.8* | 97.8 | -6.0 | 65.0*
Cc1ccc(CNC(=O)CSc2c3c(nc4ccc(Cl)cc24)CCCC3)o1 | 73.8 | -9.0 | 15.3* | 76.6 | . | .
BrC(=C\c1ccccc1)/C=N/N1CCN(c2ccccn2)CC1 | . | -3.0 | . | . | . | .
O=C(Nc1ccc2c(c1)OCO2)C1COc2ccccc2O1 (configuration not stated) | 78.2 | 9.0 | 78.4 | 100.0 | 1.9 | 14.5
CCC(=O)N1CCN(c2ccc(NC(=O)c3cc4ccccc4o3)cc2Cl)CC1 | 2.9* | -10.0 | 10.3* | 42.5* | 22.6 | 30.9

Bioassay records as filed in PubChem.
